According to ChEMBL document CHEMBL1146466, “Immunomodulatory constituents from an Ascomycete, Chaetomium seminudum” (J Nat Prod, 2004):
In brackets after ≈: the same amount, converted by molar mass.

What was measured:
[1] = Immunosuppressive activity in BALB/c mouse splenic B lymphocytes assessed as inhibition of LPS-induced cell proliferation after 72 hrs by MTT assay; format: functional, cell-based
In short: (§1)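 Splenocytes from three male BALB/c mice (7-11 weeks) at 8.0 × 10^6 cells/mL in FBS/RPMI, stimulated with LPS (B cells) or Con A (T cells) at 70% of the optimum dose from a dose-response curve. Samples were dissolved in 1.0% EtOH/medium and incubated 72 h at 37 °C in 5% CO2. MTT (5.0 mg/mL stock) was added for 4 h, formazan extracted into DMSO, and A570/630 read. Proliferation was expressed as % of no-sample control, in triplicate. IC50 came from a 7-concentration curve.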

[2] = Immunosuppressive activity in BALB/c mouse splenic T lymphocytes assessed as inhibition of Con A-induced cell proliferation after 72 hrs by MTT assay; format: functional, cell-based; in short: as §1

| SMILES | IC50 [1] [ng/mL] | IC50 [2] [ng/mL] |
| --- | --- | --- |
| CN1C(=O)[C@]2(Cc3cn([C@]45C[C@@]67SSS[C@@](CO)(C(=O)N6[C@H]4Nc4ccccc45)N(C)C7=O)c4ccccc34)SS[C@@]1(CO)C(=O)N2C [CHETOSEMINUDIN A] | 130 (≈ 175 nM) | 180 (≈ 242 nM) |
| Cn1cnc([N+](=O)[O-])c1Sc1ncnc2[nH]cnc12 [AZATHIOPRINE] | 2700 (≈ 9740 nM) | 2700 (≈ 9740 nM) |
| CS[C@]1(CO)NC(=O)[C@](Cc2c[nH]c3ccccc23)(SC)NC1=O [CHETOSEMINUDIN C] | – | > 50000 |
| C=CC[C@@H]1/C=C(\C)C[C@H](C)C[C@H](OC)[C@H]2O[C@@](O)(C(=O)C(=O)N3CCCC[C@H]3C(=O)O[C@H](/C(C)=C/[C@@H]3CC[C@@H](O)[C@H](OC)C3)[C@H](C)[C@@H](O)CC1=O)[C@H](C)C[C@@H]2OC [TACROLIMUS ANHYDROUS] | 1.6 (≈ 1.99 nM) | 0.015 (≈ 0.0187 nM) |
| CN1C(=O)[C@]2(Cc3cn([C@]45C[C@@]67SS[C@@](CO)(C(=O)N6[C@H]4Nc4ccccc45)N(C)C7=O)c4ccccc34)SS[C@@]1(CO)C(=O)N2C [CHETOMIN] | 90 (≈ 127 nM) | 170 (≈ 239 nM) |
| CS[C@]1(Cc2c[nH]c3ccccc23)NC(=O)[C@](CO)(SC)N(C)C1=O [CHETOSEMINUDIN B] | – | 24000 (≈ 63200 nM) |
